Test results reported in ChEMBL document CHEMBL3108697, “Design of an amide N-glycoside derivative of β-glucogallin: a stable, potent, and specific inhibitor of aldose reductase” (J Med Chem, 2014).
Each block holds one compound with its values, some of them ahead of it. Activity calls are given as the source filed them. The rule behind the calls is not given here.

Key:
[1] = target: T1, Aldo-keto reductase family 1 member B1 (Homo sapiens, UniProt P15121); experiment: Inhibition of human recombinant AKR1B1 expressed in Escherichia coli using DL-glyceraldehyde as substrate after 5 mins by spectrophotometry
Procedure, shortened: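 Enzyme inhibition was tested with recombinant human AKR1B1, using the natural substrate glyceraldehyde.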

[2] = target: T2, Aldo-keto reductase family 1 member A1 (Homo sapiens) (UniProt P14550); experiment: Inhibition of AKR1A1 (unknown origin) using DL-glyceraldehyde as substrate at 15 uM after 5 mins by spectrophotometry
T2 sequence (whole entry): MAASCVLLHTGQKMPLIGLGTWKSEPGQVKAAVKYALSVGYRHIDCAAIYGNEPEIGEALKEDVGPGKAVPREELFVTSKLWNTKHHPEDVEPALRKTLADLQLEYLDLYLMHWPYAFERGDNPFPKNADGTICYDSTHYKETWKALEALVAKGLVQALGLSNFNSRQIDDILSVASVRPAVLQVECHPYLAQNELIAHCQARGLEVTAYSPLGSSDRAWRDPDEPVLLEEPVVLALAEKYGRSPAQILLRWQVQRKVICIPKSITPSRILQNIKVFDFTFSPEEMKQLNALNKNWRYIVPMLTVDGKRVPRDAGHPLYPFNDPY

[3] = target: Aldo-keto reductase family 1 member B10 (Homo sapiens) (UniProt O60218); experiment: Inhibition of AKR1B10 (unknown origin) using DL-glyceraldehyde as substrate at 15 uM after 5 mins by spectrophotometry
Sequence of Aldo-keto reductase family 1 member B10 (Homo sapiens) (O60218 whole entry, looked up): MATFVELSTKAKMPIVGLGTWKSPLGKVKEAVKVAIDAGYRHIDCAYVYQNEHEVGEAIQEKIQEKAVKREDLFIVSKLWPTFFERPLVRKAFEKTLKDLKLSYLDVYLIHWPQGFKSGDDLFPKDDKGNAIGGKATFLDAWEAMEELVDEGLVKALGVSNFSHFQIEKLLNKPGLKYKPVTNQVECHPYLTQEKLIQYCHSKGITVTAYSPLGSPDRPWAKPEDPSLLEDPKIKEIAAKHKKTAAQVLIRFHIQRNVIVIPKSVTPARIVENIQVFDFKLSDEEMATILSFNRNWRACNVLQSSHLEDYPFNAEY

[4] = Drug degradation in aqueous sulfuric acid solution at 250 uM at pH 0.33 at 80 degC after 30 mins by HPLC analysis; type: physicochemical; details: buffer, pH 0.33, 0.5 h
Procedure, shortened: (§1)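 Compound kept in aqueous sulfuric acid (pH = 0.33) with heating at 80 °C. Intact compound remaining was quantified by HPLC against calibration curves.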

[5] = Drug degradation in aqueous sulfuric acid solution at 250 uM at pH 0.33 at 80 degC after 15 mins by HPLC analysis; type: physicochemical; details: read-out: Drug degradation; procedure, shortened: as §1
[6] = target: T1, Aldo-keto reductase family 1 member B1; experiment: Inhibition of human AKR1B1 expressing in PAR40 C57BL6 mouse lens assessed as inhibition of glucose-induced sorbitol accumulation at 25 to 50 uM after 72 hrs by colorimetric assay; details: Lens of camera-type eye
Procedure, shortened: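 Lenses were taken from transgenic mice overexpressing human AKR1B1, and from wild-type mice. They were cultured ex vivo with 27.5 mM glucose and given vehicle (H₂O) or compound at 25 and 50 μM for 72 h. Sorbitol accumulation was measured.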

[7] = target: Aldo-keto reductase family 1 member B1 (Mus musculus) (UniProt P45376); experiment: Inhibition of AKR1B1 in mouse RAW264.7 cells assessed as inhibition of sorbitol accumulation at 50 uM after 24 hrs by colorimetric assay; type: cell-based
Procedure, shortened: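 Raw264.7 murine macrophages were incubated with compound for 24 h, then harvested. Intracellular sorbitol accumulation served as the read-out of AKR1B1 activity.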

[8] = Stability of the compound in aqueous sulfuric acid solution assessed as compound remaining at 250 uM at pH 0.33 at 80 degC after 6 days by HPLC analysis; type: physicochemical; details: read-out: Stability; procedure, shortened: as §1

Structure (SMILES): OC[C@H]1O[C@@H](OCc2cn(Cc3cc(O)c(O)c(O)c3)nn2)[C@H](O)[C@@H](O)[C@@H]1O
inhibition [1]: inactive

Structure (SMILES): OC[C@H]1O[C@@H](OCCCc2cc(O)c(O)c(O)c2)[C@H](O)[C@@H](O)[C@@H]1O
inhibition [1]: inactive

Structure (SMILES): OC[C@H]1O[C@@H](n2cc(-c3cc(O)c(O)c(O)c3)nn2)[C@H](O)[C@@H](O)[C@@H]1O
inhibition [1]: inactive

Next, values leading:

inhibition [2]: inactive | inhibition [3]: inactive | IC50 [1]: 8 µM | Stability [4]: Unstable | degraded at 0.25 h, 250 µM [5]: 76% | inhibition [6]: 74% | inhibition [7]: 50%
Structure (SMILES): O=C(O[C@@H]1O[C@H](CO)[C@@H](O)[C@H](O)[C@H]1O)c1cc(O)c(O)c(O)c1

inhibition [1]: inactive
Structure (SMILES): O=C(Cc1cc(O)c(O)c(O)c1)N[C@@H]1O[C@H](CO)[C@@H](O)[C@H](O)[C@H]1O

inhibition [1]: inactive
Structure (SMILES): OC[C@H]1O[C@@H](OCCc2cc(O)c(O)c(O)c2)[C@H](O)[C@@H](O)[C@@H]1O

inhibition [2]: inactive | inhibition [3]: inactive | IC50 [1]: 9 µM | remaining at 144 h, 250 µM [8]: 96% | inhibition [6]: 80% | inhibition [7]: 50%
Structure (SMILES): O=C(N[C@@H]1O[C@H](CO)[C@@H](O)[C@H](O)[C@H]1O)c1cc(O)c(O)c(O)c1
